This is an account of results in BindingDB's records for doi:10.1016/j.bmc.2014.09.055 (University of Arizona, 2014).

This test concerns the target Melanocortin receptor 4 (Homo sapiens, UniProt P32245). The test can be described thus: Displacement of Eu-DTPA-NDP-a-MSH chelate from human melanocortin-4 receptor expressed in HEK293 cells after 1 hr by competitive DELFIA assay. The method in brief: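 HEK293 cells stably carrying hMC4R (pcDNA3.1) were grown in DMEM plus 10% FBS, seeded at 12,000 cells/well and cultured 3 days. Whole cells were competed with unlabeled ligand against 10 nM (final) Eu-DTPA-NDP-α-MSH in binding medium (DMEM, 1 mM 1,10-phenanthroline, bacitracin, leupeptin, 0.3% BSA) for 1 h at 37 °C, in quadruplicate. EC50 and Hill slope came from variable-slope sigmoidal fits.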

Sequence of Melanocortin receptor 4 (P32245 whole entry): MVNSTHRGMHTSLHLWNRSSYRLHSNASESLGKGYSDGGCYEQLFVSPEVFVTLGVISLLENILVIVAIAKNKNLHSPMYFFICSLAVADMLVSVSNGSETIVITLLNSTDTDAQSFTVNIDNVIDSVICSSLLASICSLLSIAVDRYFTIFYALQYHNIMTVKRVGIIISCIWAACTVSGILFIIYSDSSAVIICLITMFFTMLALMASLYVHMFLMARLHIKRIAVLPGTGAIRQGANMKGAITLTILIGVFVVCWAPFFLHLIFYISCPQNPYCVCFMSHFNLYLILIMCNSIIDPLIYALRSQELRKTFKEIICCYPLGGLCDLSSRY

Usually EC50 stands for the concentration that produces a half-maximal response. Read a low EC50 as higher potency in that assay. The compound `CCCC[C@H](NC(=O)COCC(=O)NCCCOCCOCCOCCCNC(=O)COCC(=O)NCCCOCCOCCOCCCNC(=O)[C@H](Cc1c[nH]c2ccccc12)NC(=O)[C@H](CCCNC(=N)N)NC(=O)[C@@H](Cc1ccccc1)NC(=O)[C@H](Cc1cnc[nH]1)NC(=O)[C@H](CCC(=O)O)NC(=O)[C@H](CC(C)C)NC(=O)[C@H](CO)NC(C)=O)C(=O)N[C@H]1CC(=O)NCCCC[C@@H](C(N)=O)NC(=O)[C@H](Cc2c[nH]c3ccccc23)NC(=O)[C@H](CCCNC(=N)N)NC(=O)[C@@H](Cc2ccc3ccccc3c2)NC(=O)[C@H](Cc2cnc[nH]2)NC1=O` showed an EC50 of 1.7 nM.
The same measure for `CCCC[C@H](NC(=O)CNC(=O)[C@@H]1CCCN1C(=O)CNC(=O)[C@@H]1CCCN1C(=O)CNC(=O)[C@@H]1CCCN1C(=O)CNC(=O)[C@@H]1CCCN1C(=O)CNC(=O)[C@@H]1CCCN1C(=O)CNC(=O)[C@@H]1CCCN1C(=O)CNC(=O)[C@@H]1CCCN1C(=O)CNC(=O)[C@@H]1CCCN1C(=O)CNC(=O)[C@@H]1CCCN1C(=O)CNC(=O)[C@@H]1CCCN1C(=O)CNC(=O)[C@@H]1CCCN1C(=O)CNC(=O)[C@@H]1CCCN1C(=O)[C@H](Cc1c[nH]c2ccccc12)NC(=O)[C@H](CCCNC(=N)N)NC(=O)[C@@H](Cc1ccccc1)NC(=O)[C@H](Cc1cnc[nH]1)NC(=O)[C@H](CCC(=O)O)NC(=O)[C@H](CC(C)C)NC(=O)[C@H](CO)NC(C)=O)C(=O)N[C@H]1CC(=O)NCCCC[C@@H](C(N)=O)NC(=O)[C@H](Cc2c[nH]c3ccccc23)NC(=O)[C@H](CCCNC(=N)N)NC(=O)[C@@H](Cc2ccc3ccccc3c2)NC(=O)[C@H](Cc2cnc[nH]2)NC1=O`: 1.6 nM.
